Test results from ChEMBL document CHEMBL4177770, “Discovery of MK-6169, a Potent Pan-Genotype Hepatitis C Virus NS5A Inhibitor with Optimized Activity against Common Resistance-Associated Substitutions” (J Med Chem, 2018).

Tests used:
[1] = Cmax in Beagle dog at 5 mg/kg, po by LC/MS method; assay type: ADME, organism-based, Canis lupus familiaris; parameters: dose 5 mg/kg, route oral; details: in vivo
Method in brief: (§1)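 Beagle dogs, two animals per dosing group. Oral dose was given in 10% TWEEN. Blood was collected and spun to plasma, and plasma compound levels were measured by LC/MS.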

[2] = Drug level in Beagle dog at 5 mg/kg, po measured at 24 hrs by LC/MS method; assay type: ADME, organism-based, Canis lupus familiaris; details: in vivo, read-out: Drug uptake; method in brief: as §1
[3] = Oral bioavailability in Wistar Han rat at 10 mg/kg by LC/MS method; assay type: ADME, organism-based; details: in vivo
Method in brief: (§2)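 Male Wistar Han rats, two per dosing group, dosed orally at 10 mg/kg in 10% TWEEN. Plasma was separated from collected blood by centrifugation and analysed by LC/MS.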

[4] = Resistance ratio of EC90 for NS5A L31F mutant in HCV genotype 3a infected in HuH7 replicon cells to EC90 for NS5A in HCV genotype 1a infected in HuH7 replicon cells; assay type: cell-based
[5] = Cmax in Wistar Han rat at 10 mg/kg, po by LC/MS method; assay type: ADME, organism-based; parameters: dose 10 mg/kg, route oral; details: in vivo; method in brief: as §2
[6] = target: T1, Nonstructural protein 5A (Hepatitis C virus) (UniProt Q5L478); test: Inhibition of NS5A F28L mutant in HCV genotype 2a infected in HuH7 replicon cells assessed as decrease in viral replication after 3 days by RT-PCR method; assay type: cell-based; details: Hepatitis C virus subtype 2a
T1 sequence (whole entry): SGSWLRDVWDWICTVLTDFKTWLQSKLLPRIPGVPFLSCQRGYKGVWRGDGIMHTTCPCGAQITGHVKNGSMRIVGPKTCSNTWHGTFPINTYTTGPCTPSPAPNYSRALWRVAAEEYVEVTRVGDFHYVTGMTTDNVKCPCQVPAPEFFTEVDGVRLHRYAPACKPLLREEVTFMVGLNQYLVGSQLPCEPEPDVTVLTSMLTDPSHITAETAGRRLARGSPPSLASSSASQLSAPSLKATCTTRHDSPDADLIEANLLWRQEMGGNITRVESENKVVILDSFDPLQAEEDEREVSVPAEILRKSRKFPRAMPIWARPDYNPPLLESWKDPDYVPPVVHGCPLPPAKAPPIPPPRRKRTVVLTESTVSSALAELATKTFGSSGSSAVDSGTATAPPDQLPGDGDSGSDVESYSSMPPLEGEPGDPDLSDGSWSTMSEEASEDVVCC

[7] = tested on: Nonstructural protein 5A (Hepatitis C virus), Q5L478 [UNDEFINED MUTATION]; test: Inhibition of NS5A L31M/Y93C double mutant in HCV genotype 1a infected in HuH7 replicon cells assessed as decrease in viral replication after 3 days by RT-PCR method; assay type: cell-based; details: Hepatitis C virus subtype 1a
[8] = target: T1, Nonstructural protein 5A (Hepatitis C virus); test: Inhibition of NS5A A92T mutant in HCV genotype 1b infected in HuH7 replicon cells assessed as decrease in viral replication after 3 days by RT-PCR method; assay type: cell-based; details: Hepatitis C virus subtype 1b
[9] = tested on: Hepatitis C virus subtype 1a; test: Resistance ratio of EC90 for NS5A L31M/Y93C double mutant in HCV genotype 1a infected in HuH7 replicon cells to EC90 for NS5A in HCV genotype 1a infected in HuH7 replicon cells; assay type: cell-based
Huh-7 = test: Cytotoxicity against human HuH7 cells assessed as effect on GAPDH mRNA levels up to 25 uM; assay type: cell-based
Method in brief: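 Huh-7 cells were exposed to compound up to a top concentration of 25 µM. Cytotoxicity was monitored as the change in GAPDH mRNA levels.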

[10] = target: T1, Nonstructural protein 5A (Hepatitis C virus); test: Inhibition of NS5A L31M mutant in HCV genotype 2b infected in HuH7 replicon cells assessed as decrease in viral replication after 3 days by RT-PCR method; assay type: cell-based; details: Hepatitis C virus subtype 2b
[11] = Resistance ratio of EC90 for NS5A L31M mutant in HCV genotype 1b infected in HuH7 replicon cells to EC90 for NS5A in HCV genotype 1a infected in HuH7 replicon cells; assay type: cell-based
[12] = Resistance ratio of EC90 for NS5A in HCV genotype 2a infected in HuH7 replicon cells to EC90 for NS5A in HCV genotype 1a infected in HuH7 replicon cells; assay type: cell-based
[13] = Clearance in Wistar Han rat at 2 mg/kg, iv by LC/MS method; assay type: ADME, organism-based; details: in vivo
Method in brief: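 Male Wistar Han rats, two per group, dosed IV at 2 mg/kg in 60% PEG200. Plasma was obtained by centrifuging the blood, and compound concentrations were measured by LC/MS.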

[14] = tested on: Hepatitis C virus subtype 1a; test: Resistance ratio of EC90 for NS5A A92P mutant in HCV genotype 1a infected in HuH7 replicon cells to EC90 for NS5A in HCV genotype 1a infected in HuH7 replicon cells; assay type: cell-based
[15] = AUC in Wistar Han rat at 10 mg/kg, po by LC/MS method; assay type: ADME, organism-based; details: in vivo; method in brief: as §2
[16] = Resistance ratio of EC90 for NS3 A156T mutant in HCV genotype 1b infected in HuH7 replicon cells to EC90 for NS5A in HCV genotype 1a infected in HuH7 replicon cells; assay type: cell-based
[17] = target: T1, Nonstructural protein 5A (Hepatitis C virus); test: Inhibition of NS5A in HCV genotype 2a infected in HuH7 replicon cells assessed as decrease in viral replication after 3 days by RT-PCR method; assay type: cell-based; details: Hepatitis C virus subtype 2a
[18] = target: T1, Nonstructural protein 5A (Hepatitis C virus); test: Inhibition of NS5A in HCV genotype 1a infected in HuH7 replicon cells assessed as decrease in viral replication after 3 days by RT-PCR method; assay type: cell-based; details: Hepatitis C virus subtype 1a
[19] = Resistance ratio of EC90 for NS5A A92K mutant in HCV genotype 1b infected in HuH7 replicon cells to EC90 for NS5A in HCV genotype 1a infected in HuH7 replicon cells; assay type: cell-based
[20] = Resistance ratio of EC90 for NS5A L31M/Y93H double mutant in HCV genotype 1b infected in HuH7 replicon cells to EC90 for NS5A in HCV genotype 1a infected in HuH7 replicon cells; assay type: cell-based
[21] = Drug level in Wistar Han rat at 10 mg/kg, po measured at 24 hrs by LC/MS method; assay type: ADME, organism-based; details: in vivo, read-out: Drug uptake; method in brief: as §2
[22] = target: T1, Nonstructural protein 5A (Hepatitis C virus); test: Inhibition of NS5A F28Y mutant in HCV genotype 2a infected in HuH7 replicon cells assessed as decrease in viral replication after 3 days by RT-PCR method; assay type: cell-based; details: Hepatitis C virus subtype 2a
[23] = target: T1, Nonstructural protein 5A (Hepatitis C virus); test: Inhibition of NS5A P32L mutant in HCV genotype 4a infected in HuH7 replicon cells assessed as decrease in viral replication after 3 days by RT-PCR method; assay type: cell-based; details: Hepatitis C virus subtype 4a

COC(=O)N[C@H](C(=O)N1CCC[C@H]1c1ncc(-c2cc(F)c3c(c2)O[C@@H](c2ccc(C4CC4)s2)n2c-3cc3cc(-c4cnc([C@@H]5CCCN5C(=O)[C@@H](NC(=O)OC)[C@@H]5CCOC(C)(C)C5)[nH]4)ccc32)[nH]1)C(C)C
Cmax [1]: 660 nM | concentration at 24 h [2]: 29 nM | bioavailability [3]: 6.6% | Ratio [4]: 69 | Cmax [5]: 150 to 183 nM | EC90 [6]: 0.5 pM | EC90 [7]: 180 pM | EC90 [8]: 3.9 pM | Ratio [9]: 43 | Activity (Huh-7): Non-Toxic | EC90 [10]: 18 pM | Ratio [11]: < 1 | Ratio [12]: < 1 | clearance [13]: 7 mL/min/kg | Ratio [14]: < 1 | AUC [15]: 0.95 to 1.65 µM·h | Ratio [16]: 1 | EC90 [17]: 2.7 pM | EC90 [18]: 4.2 pM | Ratio [19]: 6 | Ratio [20]: 45 | concentration at 24 h [21]: 3 to 11 nM | EC90 [22]: 69 pM | EC90 [23]: 4.4 pM
